Test results published in ChEMBL document CHEMBL3046428, “Isolation, characterization and antifungal activity of major constituents of the Himalayan lichen Parmelia reticulata Tayl” (2011).
In brackets after ≈: the same amount, converted by molar mass.

What was measured:
Assay type in all cases: functional
[1] = system: Globisporangium debaryanum; experiment: Antifungal activity against Pythium debaryanum assessed as growth inhibition at 7.25 ug/ml by poisoned food technique
Procedure, shortened: (§1)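 Poisoned-food assay on potato dextrose agar: test material is dissolved and diluted in acetone and mixed into the medium before pouring, with an acetone-only control. A 5 mm mycelial disk is cut from the growing edge of a 2-week-old colony and placed inoculum-down at the plate centre. Plates are incubated at 28 °C until control growth is nearly complete. Colony diameter is measured, and % inhibition = (C−T)/C×100. Four replicates give the mean.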

[2] = system: Rhizoctonia solani; experiment: Antifungal activity against Rhizoctonia solani assessed as growth inhibition at 31 ug/ml by poisoned food technique; procedure, shortened: as §1
[3] = system: Rhizoctonia solani; experiment: Antifungal activity against Rhizoctonia solani assessed as growth inhibition at 15.50 ug/ml by poisoned food technique; procedure, shortened: as §1
[4] = system: Macrophomina phaseolina; experiment: Antifungal activity against Rhizoctonia bataticola assessed as growth inhibition at 7.25 ug/ml by poisoned food technique; procedure, shortened: as §1
[5] = system: Athelia rolfsii; experiment: Antifungal activity against Athelia rolfsii assessed as growth inhibition at 7.25 ug/ml by poisoned food technique; conditions: Agroathelia rolfsii; procedure, shortened: as §1
[6] = system: Pythium aphanidermatum; experiment: Antifungal activity against Pythium aphanidermatum assessed as growth inhibition at 7.25 ug/ml by poisoned food technique; procedure, shortened: as §1
[7] = system: Athelia rolfsii; experiment: Antifungal activity against Athelia rolfsii assessed as growth inhibition at 15.50 ug/ml by poisoned food technique; conditions: Agroathelia rolfsii; procedure, shortened: as §1
[8] = system: Macrophomina phaseolina; experiment: Antifungal activity against Rhizoctonia bataticola assessed as growth inhibition at 15.50 ug/ml by poisoned food technique; procedure, shortened: as §1
[9] = system: Athelia rolfsii; experiment: Antifungal activity against Athelia rolfsii assessed as growth inhibition by poisoned food technique; conditions: Agroathelia rolfsii; read-out: ED50 (the source's name)
Procedure, shortened: (§2)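 ED50 from poisoned-food growth inhibition on PDA at 250, 125 and 62.5 μg/mL in medium, with an acetone control. Plates were inoculated with a 5 mm mycelial disc, incubated at 28 °C, and colony diameter was measured in quadruplicate. Percent inhibition was corrected by Abbott's formula, using a correction factor from the 9 cm dish diameter, and ED50 (μg/mL) was derived by probit analysis.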

[10] = system: Globisporangium debaryanum; experiment: Antifungal activity against Pythium debaryanum assessed as growth inhibition by poisoned food technique; conditions: read-out: ED50 (the source's name); procedure, shortened: as §2
[11] = system: Athelia rolfsii; experiment: Antifungal activity against Athelia rolfsii assessed as growth inhibition at 31 ug/ml by poisoned food technique; conditions: Agroathelia rolfsii; procedure, shortened: as §1
[12] = system: Fusarium udum; experiment: Antifungal activity against Fusarium udum assessed as growth inhibition at 15.50 ug/ml by poisoned food technique; procedure, shortened: as §1
[13] = system: Rhizoctonia solani; experiment: Antifungal activity against Rhizoctonia solani assessed as growth inhibition by poisoned food technique; conditions: read-out: ED50 (the source's name); procedure, shortened: as §2
[14] = system: Globisporangium debaryanum; experiment: Antifungal activity against Pythium debaryanum assessed as growth inhibition at 31 ug/ml by poisoned food technique; procedure, shortened: as §1
[15] = system: Fusarium udum; experiment: Antifungal activity against Fusarium udum assessed as growth inhibition at 7.25 ug/ml by poisoned food technique; procedure, shortened: as §1
[16] = system: Fusarium udum; experiment: Antifungal activity against Fusarium udum assessed as growth inhibition by poisoned food technique; conditions: read-out: ED50 (the source's name); procedure, shortened: as §2
[17] = system: Pythium aphanidermatum; experiment: Antifungal activity against Pythium aphanidermatum assessed as growth inhibition by poisoned food technique; conditions: read-out: ED50 (the source's name); procedure, shortened: as §2
[18] = system: Pythium aphanidermatum; experiment: Antifungal activity against Pythium aphanidermatum assessed as growth inhibition at 31 ug/ml by poisoned food technique; procedure, shortened: as §1
[19] = system: Rhizoctonia solani; experiment: Antifungal activity against Rhizoctonia solani assessed as growth inhibition at 7.25 ug/ml by poisoned food technique; procedure, shortened: as §1
[20] = system: Fusarium udum; experiment: Antifungal activity against Fusarium udum assessed as growth inhibition at 31 ug/ml by poisoned food technique; procedure, shortened: as §1
[21] = system: Macrophomina phaseolina; experiment: Antifungal activity against Rhizoctonia bataticola assessed as growth inhibition at 31 ug/ml by poisoned food technique; procedure, shortened: as §1
[22] = system: Pythium aphanidermatum; experiment: Antifungal activity against Pythium aphanidermatum assessed as growth inhibition at 15.50 ug/ml by poisoned food technique; procedure, shortened: as §1
[23] = system: Globisporangium debaryanum; experiment: Antifungal activity against Pythium debaryanum assessed as growth inhibition at 15.50 ug/ml by poisoned food technique; procedure, shortened: as §1
[24] = system: Macrophomina phaseolina; experiment: Antifungal activity against Rhizoctonia bataticola assessed as growth inhibition by poisoned food technique; conditions: read-out: ED50 (the source's name); procedure, shortened: as §2
[25] = system: Fusarium udum; experiment: Antifungal activity against Fusarium udum assessed as growth inhibition at 250 ug/ml by poisoned food technique
Procedure, shortened: (§3)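 Poisoned-food assay on PDA. Test material was diluted in acetone and mixed into molten medium at final 250, 125 or 62.5 μg/mL, with 1 mL acetone as control. Plates received a 5 mm mycelial disc from the front of a 2-week-old colony and were incubated at 28 °C until control growth was nearly complete. Colony diameter was measured, giving %I = (C−T)/C×100. Mean ± SD of four replicates.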

[26] = system: Athelia rolfsii; experiment: Antifungal activity against Athelia rolfsii assessed as growth inhibition at 250 ug/ml by poisoned food technique; conditions: Agroathelia rolfsii; procedure, shortened: as §3
[27] = system: Fusarium udum; experiment: Antifungal activity against Fusarium udum assessed as growth inhibition at 125 ug/ml by poisoned food technique; procedure, shortened: as §3
[28] = system: Globisporangium debaryanum; experiment: Antifungal activity against Pythium debaryanum assessed as growth inhibition at 62.5 ug/ml by poisoned food technique; procedure, shortened: as §3
[29] = system: Globisporangium debaryanum; experiment: Antifungal activity against Pythium debaryanum assessed as growth inhibition at 125 ug/ml by poisoned food technique; procedure, shortened: as §3
[30] = system: Macrophomina phaseolina; experiment: Antifungal activity against Rhizoctonia bataticola assessed as growth inhibition at 62.5 ug/ml by poisoned food technique; procedure, shortened: as §3
[31] = system: Globisporangium debaryanum; experiment: Antifungal activity against Pythium debaryanum assessed as growth inhibition at 250 ug/ml by poisoned food technique; procedure, shortened: as §3
[32] = system: Pythium aphanidermatum; experiment: Antifungal activity against Pythium aphanidermatum assessed as growth inhibition at 62.5 ug/ml by poisoned food technique; procedure, shortened: as §3
[33] = system: Pythium aphanidermatum; experiment: Antifungal activity against Pythium aphanidermatum assessed as growth inhibition at 250 ug/ml by poisoned food technique; procedure, shortened: as §3
[34] = system: Macrophomina phaseolina; experiment: Antifungal activity against Rhizoctonia bataticola assessed as growth inhibition at 250 ug/ml by poisoned food technique; procedure, shortened: as §3
[35] = system: Rhizoctonia solani; experiment: Antifungal activity against Rhizoctonia solani assessed as growth inhibition at 62.5 ug/ml by poisoned food technique; procedure, shortened: as §3
[36] = system: Pythium aphanidermatum; experiment: Antifungal activity against Pythium aphanidermatum assessed as growth inhibition at 125 ug/ml by poisoned food technique; procedure, shortened: as §3
[37] = system: Macrophomina phaseolina; experiment: Antifungal activity against Rhizoctonia bataticola assessed as growth inhibition at 125 ug/ml by poisoned food technique; procedure, shortened: as §3
[38] = system: Athelia rolfsii; experiment: Antifungal activity against Athelia rolfsii assessed as growth inhibition at 62.5 ug/ml by poisoned food technique; conditions: Agroathelia rolfsii; procedure, shortened: as §3
[39] = system: Rhizoctonia solani; experiment: Antifungal activity against Rhizoctonia solani assessed as growth inhibition at 250 ug/ml by poisoned food technique; procedure, shortened: as §3
[40] = system: Rhizoctonia solani; experiment: Antifungal activity against Rhizoctonia solani assessed as growth inhibition at 125 ug/ml by poisoned food technique; procedure, shortened: as §3
[41] = system: Fusarium udum; experiment: Antifungal activity against Fusarium udum assessed as growth inhibition at 62.5 ug/ml by poisoned food technique; procedure, shortened: as §3
[42] = system: Athelia rolfsii; experiment: Antifungal activity against Athelia rolfsii assessed as growth inhibition at 125 ug/ml by poisoned food technique; conditions: Agroathelia rolfsii; procedure, shortened: as §3

Compound `CCCCC(O)(Cn1cncn1)c1ccc(Cl)cc1Cl` (stereo not drawn) [HEXACONAZOLE] has an inhibition at 7.25 µg/mL [1] of 11.1%, an inhibition at 31 µg/mL [2] of 72.6% and an inhibition at 15.5 µg/mL [3] of 38.2%. It also gave an inhibition at 7.25 µg/mL [4] of 60.1%, an inhibition at 7.25 µg/mL [5] of 28.2% and an inhibition at 7.25 µg/mL [6] of 14.1%. The inhibition at 15.5 µg/mL [7] was 45.3%, the inhibition at 15.5 µg/mL [8] was 73.2% and the EC50 [9] was 13.4 µg/mL (≈ 42.7 µM). For the same compound, the EC50 [10] was 25.9 µg/mL (≈ 82.5 µM), the inhibition at 31 µg/mL [11] was 90.7% and the inhibition at 15.5 µg/mL [12] was 23.7%. The EC50 [13] was 18.3 µg/mL (≈ 58.2 µM), the inhibition at 31 µg/mL [14] was 59.2% and the inhibition at 7.25 µg/mL [15] was 18.6%. For the same compound, the EC50 [16] was 22 µg/mL (≈ 70 µM), the EC50 [17] was 22.1 µg/mL (≈ 70.2 µM) and the inhibition at 31 µg/mL [18] was 65.3%. The inhibition at 7.25 µg/mL [19] was 20.6%, the inhibition at 31 µg/mL [20] was 70% and the inhibition at 31 µg/mL [21] was 87%. For the same compound, the inhibition at 15.5 µg/mL [22] was 32.7%, the inhibition at 15.5 µg/mL [23] was 26.3% and the EC50 [24] was 4.4 µg/mL (≈ 14 µM).

`CCOC(=O)c1c(C)cc(O)c(C=O)c1O` [ETHYL HEMATOMMATE] gave an inhibition at 250 µg/mL [25] of 27.4%, an inhibition at 250 µg/mL [26] of 61% and an inhibition at 125 µg/mL [27] of 13.5%. For the same compound, the inhibition at 62.5 µg/mL [28] was 15.1%, the inhibition at 125 µg/mL [29] was 26.3% and the EC50 [9] was 99 µg/mL (≈ 441 µM). For the same compound, the EC50 [10] was 128 µg/mL (≈ 573 µM), the inhibition at 62.5 µg/mL [30] was 27.4% and the EC50 [13] was 125 µg/mL (≈ 557 µM). The inhibition at 250 µg/mL [31] was 56.5%, the EC50 [16] was 250 µg/mL (≈ 1120 µM) and the EC50 [17] was 133 µg/mL (≈ 592 µM). The inhibition at 62.5 µg/mL [32] was 13.1%, the inhibition at 250 µg/mL [33] was 50.4% and the inhibition at 250 µg/mL [34] was 53.4%. For the same compound, the inhibition at 62.5 µg/mL [35] was 15.3%, the inhibition at 125 µg/mL [36] was 32.6% and the inhibition at 125 µg/mL [37] was 42.8%. The inhibition at 62.5 µg/mL [38] was 28.4%, the inhibition at 250 µg/mL [39] was 55.5% and the inhibition at 125 µg/mL [40] was 33.5%. It also gave an EC50 [24] of 117 µg/mL (≈ 523 µM), an inhibition at 62.5 µg/mL [41] of 6.4% and an inhibition at 125 µg/mL [42] of 47.5%.
